Screening data from PubChem.
RORA inh: inhibitors of orphan receptor RORA, primary screen, cell-based, luminescence. Nuclear receptor ROR-alpha (Homo sapiens), P35398. CHO-K1 Gal4-RORA LBD luciferase reporter. inhibition, % at 10 µM. hit rate 0.43% among 65,000;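 active means inhibition above the mean of all tested compounds plus 3 SD, cut at about 52% in these data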
Target sequence (P35398 whole entry, looked up, the tested form may be a part): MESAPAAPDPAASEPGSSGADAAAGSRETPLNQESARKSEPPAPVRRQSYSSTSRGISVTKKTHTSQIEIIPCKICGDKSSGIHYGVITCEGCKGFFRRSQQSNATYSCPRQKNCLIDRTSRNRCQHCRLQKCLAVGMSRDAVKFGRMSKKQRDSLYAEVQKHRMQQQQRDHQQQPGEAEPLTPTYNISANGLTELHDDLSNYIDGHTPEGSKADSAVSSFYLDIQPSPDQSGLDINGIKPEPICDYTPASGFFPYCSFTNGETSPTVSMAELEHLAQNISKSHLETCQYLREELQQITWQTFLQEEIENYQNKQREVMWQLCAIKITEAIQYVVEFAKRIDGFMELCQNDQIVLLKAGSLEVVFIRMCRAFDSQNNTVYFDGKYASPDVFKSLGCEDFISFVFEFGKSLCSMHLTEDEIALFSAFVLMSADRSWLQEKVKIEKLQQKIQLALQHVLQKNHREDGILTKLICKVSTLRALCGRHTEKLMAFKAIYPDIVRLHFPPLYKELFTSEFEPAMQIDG
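Test system – CHO-K1 Gal4-RORA LBD luciferase reporter cells · Schedule – 20 h at 37 °C · Signal – luminescence from basal luciferase reporter expression · Measure – percent inhibition of basal reporter luminescence, control-normalized · Control set – -RORA mock-transfected DMSO wells 100%, +RORA DMSO wells 0%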
Numbers stand for hits; n = inactive. This excerpt belongs to a sample that is enriched for hits.

SMILES	RORA inh
c1ccn2c(SCc3cn4ccsc4n3)nnc2c1	n
O=C1Nc2cc(Cl)cnc2N2CCCC12 (stereo unspecified)	n
Cn1cnnc1SCC(=O)Nc1ccccc1C(=O)NC1CCCC1	n
CCOC(=O)CS(=O)(=O)c1nc(-c2ccc(F)cc2)cc(C(F)(F)F)n1	60.9
Cc1nc2c(c(=O)n1CC1CCCO1)c1nc3ccccc3nc1n2CC(C)C (stereo unspecified)	n
CC(NC(=O)COc1cc(=O)n(C)c2ccccc12)c1ccc2c(c1)OCCO2 (stereo unspecified)	n
CCc1ccc(-c2nc(CSCC(=O)N3CCN(c4ccccn4)CC3)c(C)o2)cc1	n
COc1ccc(-c2cc(=O)n(-c3nc4ccccc4[nH]3)[nH]2)cc1	n
Cc1nnc2c3cnn(-c4ccc(Cl)cc4)c3ncn12	n
COc1ccc(Nc2nc(N3CCCC3)c3ccccc3n2)cc1	n
COC(=O)c1ccc(S(=O)(=O)N(Cc2cc3cc4c(cc3[nH]c2=O)OCO4)C2CCCCC2)cc1	n
CCCCOc1ccc(C2(C)CC(=O)NC2=O)cc1 (stereo unspecified)	n
Cc1ccc2c(c1)N(CC(=O)NCCc1c[nH]c3ccccc13)C(=O)CO2	n
COc1ccc(O)c(C(=O)CC(=O)c2ccc(F)cc2)c1	58
CSc1ccc(/C=N/n2nnnc2N)cc1	n
c1ccc2c(c1)CCN(c1nc3cc4c(cc3s1)OCCO4)C2	64
CCOC(=O)Cc1csc(SCc2nc3ccccc3c(=O)[nH]2)n1	n
C/C(=N\O)c1ccc2c3c([nH]c2c1)CCCC3	n
CCOC(=O)COc1ccc2c(c1)C(=O)CC(C)(C)O2	n
CCCn1c(N)c(Sc2ccc(Cl)cc2)c(=O)n(CCC)c1=O	n
O=c1oc2c3c4c(cc2cc1-c1nc2ccccc2[nH]1)CCCN4CCC3	n
Nc1nc(N)c2sc3nc4c(cc3c2n1)CCC4	n
O=C(NC1CC1)c1ccc(-c2nc3ccccc3s2)s1	80.9
Oc1c(CN2CCN(c3ccccn3)CC2)cc(Cl)c2cccnc12	60.4
CCCc1cc(=O)[nH]c(Nc2ccc(OC)c(Cl)c2)n1	n
SMILES	RORA inh
COc1ccc(/C(O)=C2/C(=O)C(=O)N(CCN(C)C)C2c2ccc(F)cc2)cc1Cl (stereo unspecified)	n
O=C(Nc1cccc(F)c1)C1CCN(C(=O)Cc2ccccc2)CC1	n
Cc1ccc(-c2noc(CCCC(=O)Nc3cccnc3)n2)cc1	53.4
COC(=O)Cc1cnc(NC(=O)C2C3CCC(C3)C2C(=O)O)s1 (stereo unspecified)	n
CC(=O)Nn1c(-c2ccccc2)cc2ccccc21	n
CSCCC(NC=C1C(=O)OC(C)(C)OC1=O)C(=O)O (stereo unspecified)	n
c1ccc(CN2CCN(c3nc(-c4ccccc4)nc(-n4ccnc4)n3)CC2)cc1	n
Cc1ccc(-c2nnc(SCC(=O)Nc3ccccc3F)o2)cc1	63
O=C(C1CC1)N1CCN=C1SCc1ccccc1Cl	n
CCOC(=O)Cc1csc(NC(=O)CCS(=O)(=O)Cc2ccccc2)n1	n
O=S(=O)(C/C(=C/CO)S(=O)(=O)c1ccccc1)c1ccccc1	89.2
c1ccc(-c2nnc(N3CCN(c4ccccn4)CC3)c3ccccc23)cc1	n
COC(=O)c1ccc(-c2ccc(CNCC(O)c3ccccc3)o2)cc1 (stereo unspecified)	n
O=C(NC1=NCCS1)C1COc2ccccc2O1 (stereo unspecified)	72
O=C(O)c1cccc(COc2ccccc2Cl)c1	92
CC1(C)CC(=O)C(C=NCC2CCCO2)=C(O)C1 (stereo unspecified)	n
O=S(=O)(Nc1nc2ccccc2nc1NCc1ccco1)c1cccs1	n
Cn1c(=O)cc(OCCCC(=O)NCc2ccc3c(c2)OCO3)c2ccccc21	n
CC1CCc2nc(NC(=O)c3ccco3)sc2C1 (stereo unspecified)	62
CC(NC(=O)Nc1nnc(C(F)(F)F)s1)(C(F)(F)F)C(F)(F)F	94.5
Cc1ccc(-n2ncc3c(NCc4ccccc4)ncnc32)cc1	n
CC(=O)Cc1nsc(Nc2ccc3c(c2)OCCO3)n1	n
c1ccc(-c2nc(N3CCCCCC3)c3ccccc3n2)nc1	79
Cc1cc(-n2c(C)cc(C(=O)CSc3ncnc4ccccc34)c2C)no1	64
CN(C)/C=N/c1cnc(C(=O)c2ccc(Cl)cc2)n1C	n
SMILES	RORA inh
CCOc1ccc(-c2cc(CCCC(=O)NCc3ccco3)no2)cc1	58.5
CC1CCCCN1C(=O)C1CC(c2ccc(F)cc2)=NO1 (stereo unspecified)	n
COc1cc2c(cc1OC)CN(C(=O)COc1ccc(C)c(C)c1)CC2	n
CCOC(=O)c1c(C)n(CC(COC(C)=O)OC(C)=O)c2ccc(OC(C)=O)cc12 (stereo unspecified)	n
COc1cccc2c1C(=O)c1c(O)c3c(c(O)c1C2=O)C[C@@](O)(C(=O)CO)C[C@@H]3O[C@H]1C[C@H](N)[C@H](O)[C@H](C)O1	63
Cc1cccn2c(=O)c3cc(C(=O)N4CCN(c5ccccc5)CC4)n(C)c3nc12	n
O=C(OCc1nc2ccccc2s1)c1cccs1	n
Cc1cc(-c2nnco2)c(C)n1-c1ccccc1	n
CCOC(=O)c1sc2ncn(/N=C/c3ccccn3)c(=O)c2c1C	n
CCOc1ccc(-c2nc(-c3ccccc3)no2)cc1OCC	n
CC1(C)NC(=O)N(CC(O)COc2ccc(N3C(=O)c4ccccc4C3=O)cc2)C1=O (stereo unspecified)	n
NC(=O)C1CCN(C(=O)CSCc2ccccc2Cl)CC1	n
CCCCC(=O)Nc1ccc(NC(=O)c2cccnc2)cn1	n
COCCNC(=O)CSCc1nc(-c2ccc(SC)cc2)oc1C	89.0
COC(=O)c1ccc(NC(=O)Cn2nc(SC)n(N)c2=S)cc1	n
O=C(Nc1cccc(Br)c1)c1ccn[nH]1	n
CCOc1cccc(-c2nnc3n2N=C(c2cc(OC)ccc2OC)CS3)c1	n
CCOc1ccc(-c2noc(CCC(=O)O)n2)cc1	53.9
CCOC(=O)c1ccc(NS(=O)(=O)N2CCCCCC2)cc1	n
O=C(c1ccc(Br)cc1)C1CCc2occc2C1=O (stereo unspecified)	n
CC(C)(C)c1ccc(C(=O)N2CCC(C(=O)NCc3ccncc3)CC2)cc1	n
Cc1ccc(S(=O)(=O)NCC(=O)OCN2C(=O)c3ccccc3C2=O)cc1	n
CCC(C)(C(=O)NC1CCCCC1)N(C(=O)c1cnccn1)c1c(C)n(C)n(-c2ccccc2)c1=O (stereo unspecified)	n
Cc1ccnc2nc(C(=O)N3CCN(S(=O)(=O)c4ccccc4)CC3)nn12	n
COc1ccc(S(=O)(=O)N(C)CC(=O)N2CCC(C)CC2)cc1Cl	n
Cc1cc(C)cc(-n2cc3c(=O)n(C)c(=O)n(C)c3c2)c1	n
CCN(Cc1ccccc1)S(=O)(=O)c1ccc(C(=O)Nc2nnc(-c3ccccc3OC)o2)cc1	n
COc1ccc(C)cc1S(=O)(=O)N1CCN(c2cccc(C(F)(F)F)c2)CC1	n
C=CCn1c(SCC(=O)Nc2nccs2)nnc1-c1cc2cccc(OC)c2o1	n
CCC1SC2=NC(C)=C(C(=O)OC)C(c3cccs3)N2C1=O (stereo unspecified)	n
